Bounds are passed on as bounds.

The format of data set [1] is in vivo, female Sprague-Dawley rats. The conditions noted are these: oral 21 days, N-EtFOSE 5.0 mg/kg or ciprofibrate 7.5 mg/kg/day.
Data set [2] concerns total SOD. Kind of data set: Total SOD activity in liver and uterus. Conditions: Figure 4. Type of data set: in vivo, female Sprague-Dawley rats.
Data set [3] has as its system Manganese superoxide dismutase (MnSOD). Kind of data set: MnSOD activity in liver and uterus. Type of data set: in vivo, female Sprague-Dawley rats. Conditions: Figure 4; for MnSOD activity in the liver, change versus control: ciprofibrate p = 0.07.
Data set [4] can be described thus: Histopathological evaluation of H&E stained liver and uterus sections. The class given is in vivo, female Sprague-Dawley rats.
For data set [5], the system named is Catalase. As to the kind of experiment: Catalase activity in liver and uterus. Type of data set: in vivo, female Sprague-Dawley rats. The conditions noted are these: Figure 5. The method, boiled down: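 Female Sprague-Dawley rats were gavaged once daily, 5 days/week for 21 days, with test compound at 5.0 mg/kg in corn oil (2 mL/kg) or with vehicle. A positive control peroxisome proliferator was given at 7.5 mg/kg/day in water/methylcellulose. H2O2 was added to liver or uterus homogenate in potassium phosphate buffer (pH 7.8), and H2O2 loss at 240 nm was followed for 2 min. Results are milli-k units/mg Lowry protein, compared by ANOVA with Dunnett's test.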

Data set [6] relates to Thiobarbituric acid reactive substances (TBARS). As to the kind of experiment: TBARS in whole liver homogenate. The class given is in vivo, female Sprague-Dawley rats. Conditions: data not shown. In outline: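 Female Sprague-Dawley rats were gavaged once daily, 5 days/week for 21 days. Groups: test compound at 5.0 mg/kg in corn oil (2 mL/kg, n=9), corn-oil vehicle (n=9), or a reference peroxisome proliferator at 7.5 mg/kg/day in water/methylcellulose (n=8). Euthanasia was 3 days (1 day for the reference agent) after the last dose. TBARS were measured fluorometrically in whole liver homogenate.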

In data set [7] the test system is reduced to oxidized glutathione. As to the kind of experiment: Total and oxidized glutathione. Type of data set: in vivo, female Sprague-Dawley rats. Conditions: data not shown. In outline: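 Female Sprague-Dawley rats were gavaged for 21 days (5 days/week) with test compound at 5.0 mg/kg in corn oil (n=9), vehicle (n=9), or a reference peroxisome proliferator at 7.5 mg/kg/day (n=8), then killed by CO2. Liver and uterus aliquots were homogenized immediately in 5% 5-sulfosalicylic acid. Total and oxidized glutathione were measured by enzymatic recycling, and the GSH:GSSG ratio was derived.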

In data set [8] the test system is Total GPx. Kind of data set: Total GPx activity. Conditions: Figure 6. The class given is in vivo, female Sprague-Dawley rats. In outline:
(§1)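 Rats were dosed orally for 21 days (5 days/week) with test compound at 5.0 mg/kg/day in corn oil, with vehicle, or with a positive control. Liver and uterus homogenates were assayed in a coupled glutathione reductase/NADPH system, reading NADPH decrease at 340 nm. H2O2 was the substrate for GPx-1 and cumene hydroperoxide for total GPx. Results are milliunits/mg Lowry protein, analysed by ANOVA and Dunnett's test (p<0.05).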

In data set [9] the test system is copper zinc superoxide dismutase (CuZnSOD). As to the kind of experiment: CuZnSOD activity in liver and uterus. Type of data set: in vivo, female Sprague-Dawley rats. Conditions: Figure 4.
In data set [10] the test system is GPx-1. As to the kind of experiment: GPx-1 activity. The class given is in vivo, female Sprague-Dawley rats. Conditions: Figure 6. The method, boiled down:
as §1

In data set [11] the test system is peroxisomal acyl Co-A oxidase (AOX). Kind of data set: Peroxisomal acyl Co-A oxidase activity in liver homogenates. Conditions: for AOX activity in liver, change versus control (significance): Figure 3; for Increase of peroxisomal AOX activity in liver compared to control: oral 21 days, N-EtFOSE increase p = 0.35. The class given is in vivo, female Sprague-Dawley rats.

Data set [12] in a line: Levels of N-EtFOSE and metabolites in liver and serum. The class given is in vivo, female Sprague-Dawley rats. Conditions: for Liver: serum ratio: N-EtFOSE-treated female rats, mean; for %TD in Serum / %TD in Serum (× 10^-3): assuming serum volume of 4.86 mL/100 mg.
The conditions of data set [13]: sheep, in vivo; cited from earlier work.
The conditions of data set [14]: sheep; ref Vitayavirasuk and Bowen, 1999; cited from earlier work.
For data set [15] the following is noted: rat, in vivo; cited from earlier work.
The conditions of data set [16]: human blood; ref Kärrman et al., 2006b; cited from earlier work.
For data set [17] the following is noted: rat, in vivo; cited from earlier work. This is another data set of the same source.
Where [18] appears, read: percentage of the total N-EtFOSE dose.
The mark [19] stands for this setting: percentage of the total N-EtFOSE dose, recovery adjusted.

`CC(C)(Oc1ccc(C2CC2(Cl)Cl)cc1)C(=O)O` (stereo not shown) [Ciprofibrate, reference compound]: the “Survival and clinical signs of toxicity” value in data set [1] is listed as “no clinical findings”. Moreover, in data set [1] (mean ± SD), the “Organ weight, Kidney” value was 1.69 ± 0.05 g; the “Organ weight, Liver” value is on record as 13 ± 0.97 g; the “Organ weight, Spleen” value was 0.58 ± 0.04 g; the “Organ weight, Uterus” value turned out to be 0.31 ± 0.06 g. Also, in data set [1] (mean ± SD), the “Ratio of Organ Weight to Body Weight, Liver” value stood at 5.9 ± 0.3 % and the “Ratio of Organ Weight to Body Weight, Spleen” value is 2.5 ± 0.2 % (× 10^-3). In data set [2], the “Total SOD activity in the liver, change versus control” value is reported as “not significant effect” and the “Total SOD activity in the uterus, change versus control” value is “did not significantly alter”. For the same molecule, in data set [3], the “MnSOD activity in the liver, change versus control” value was “tended to be increased” and the “MnSOD activity in the uterus, change versus control” value is reported as “significantly decreased”. Also, in [4] (oral 21 days, data not shown), the “Histopathological evaluation of H&E stained liver and uterus slices” value was “did not reveal pathological changes”. For the same molecule, in data set [5], the “Catalase activity in the liver, change versus control” value is listed as “not significantly altered” and the “Catalase activity in the uterus, change versus control” value is reported as “did not alter”. In addition, the “TBARS in the liver” value in [6] is “Neither N-EtFOSE nor ciprofibrate had an effect”. For the same molecule, in [7], the “GSH:GSSG ratio in the liver” value is given as “Neither N-EtFOSE nor ciprofibrate had an effect” and the “GSH:GSSG ratio in the uterus” value is reported as “Neither N-EtFOSE nor ciprofibrate had an effect”. Further, in [8], the “Total GPx activity in the liver, change versus control” value was “significantly decreased” and the “Total GPx activity in the uterus, change versus control” value is reported as “significantly decreased”. In data set [9], the “CuZnSOD activity in the liver, change versus control” value is given as “not significant effect” and the “CuZnSOD activity in the uterus, change versus control” value is “increased”. Besides, in data set [10], the “GPx-1 activity in the liver, change versus control” value was “significantly decreased” and the “GPx-1 activity in the uterus, change versus control” value is on record as “decreased only in the liver”. Moreover, in data set [11], the “AOX activity in liver, change versus control (significance)” value is “significant increase” and the “Increase of peroxisomal AOX activity in liver compared to control” value is recorded as 300 fold.

With `O=S(=O)(O)C(F)(F)C(F)(F)C(F)(F)C(F)(F)C(F)(F)C(F)(F)C(F)(F)C(F)(F)F` [PFOS, perfluorooctane sulfonic acid], the “Liver: serum ratio” value in data set [12] was determined as 2.3. In addition, the “%TD in Serum” value in [12] (setting [18]) is on record as 3.86 ± 0.86 %TD. Also, the “%TD in Liver” value in [12] (setting [19]) was found to be 6.23 ± 0.95 %TD. Besides, the “Share of the total N-EtFOSE dose in the serum and liver” value in data set [12] (serum plus liver) is “approximately 9.5±1.2%”.

As a reminder, the Kp is tissue or fluid exposure divided by exposure in the circulation. With `NS(=O)(=O)C(F)(F)C(F)(F)C(F)(F)C(F)(F)C(F)(F)C(F)(F)C(F)(F)C(F)(F)F` [FOSA, perfluorooctanesulfonamide], in data set [12] (female, Sprague-Dawley, rat, in vivo), the Kp at 3 days after the last dose came to 10.1. In addition, the “%TD in Serum (× 10^-3)” value in [12] (setting [18]) is recorded as 25.3 ± 6.1 (× 10^-3) %TD (× 10^-3). Moreover, in data set [12] (setting [19]), the “%TD in Liver” value is reported as 0.29 ± 0.06 %TD. In data set [13], the elimination phase half-life was 63.4 h. The plasma-to-whole blood ratio in data set [14] is given as 0.04. Besides, the half-life result in data set [15] is on record as “approximately 100 hours”. Also, the “mean plasma-to-whole blood ratio” value in data set [16] is 0.2.

For the molecule `CCN(CCO)S(=O)(=O)C(F)(F)C(F)(F)C(F)(F)C(F)(F)C(F)(F)C(F)(F)C(F)(F)C(F)(F)F` [N-EtFOSE, N-Ethyl perfluorooctanesulfonamidoethanol], in [12] (setting [18]), the “%TD in Serum (× 10^-3)” value is on record as 0.42 ± 0.20 (× 10^-3) (n=5) %TD (× 10^-3). Further, the “Uncorrected N-EtFOSE level in the liver” value in data set [12] (rat, in vivo) is “c Corrected N-EtFOSE levels in the liver are not reported because of the poor recovery rate (2.5±1%); uncorrected N-EtFOSE levels group were low, with 4.6 ± 4.7 ppb in N-EtFOSE-treated animals and 7.8 ± 1.3 ppb in control animals”. In addition, the “Survival and clinical signs of toxicity” value in data set [1] is “no clinical findings”. In data set [1] (mean ± SD), the “Ratio of Organ Weight to Body Weight, Kidney” value worked out at 6.8 ± 0.4%; the “Ratio of Organ Weight to Body Weight, Spleen” value is 2.7 ± 0.2 % (× 10^-3); the “Ratio of Organ Weight to Body Weight, Uterus” value turned out to be 1.6 ± 0.3%. Further, in [2], the “Total SOD activity in the liver, change versus control” value was “significantly increased” and the “Total SOD activity in the uterus, change versus control” value is listed as “significantly increased”. In data set [3], the “MnSOD activity in the liver, change versus control” value is “significantly increased” and the “MnSOD activity in the uterus, change versus control” value is listed as “only exception”. Also, the “Histopathological evaluation of H&E stained liver and uterus slices” value in [4] (rat, in vivo, po) is reported as “did not reveal pathological changes”. Moreover, in [5], the “Catalase activity in the liver, change versus control” value is “not significantly altered” and the “Catalase activity in the uterus, change versus control” value is “significantly increased”. Further, the “TBARS in the liver” value in [6] was “Neither N-EtFOSE nor ciprofibrate had an effect”. Besides, in data set [7], the “GSH:GSSG ratio in the liver” value was “Neither N-EtFOSE nor ciprofibrate had an effect” and the “GSH:GSSG ratio in the uterus” value is recorded as “Neither N-EtFOSE nor ciprofibrate had an effect”. In addition, the “Doses causing a reduced body weight gain in pregnant rats” value in [17] is above 5 mg/kg body weight/day. Also, in data set [8], the “Total GPx activity in the liver, change versus control” value is recorded as “No significant change” and the “Total GPx activity in the uterus, change versus control” value is “significant decrease”. In data set [9], the “CuZnSOD activity in the liver, change versus control” value was “significantly increased” and the “CuZnSOD activity in the uterus, change versus control” value was “significantly increased”. Moreover, in [10], the “GPx-1 activity in the liver, change versus control” value was “No significant change” and the “GPx-1 activity in the uterus, change versus control” value was “no effect”. Also, in [11], the “AOX activity in liver, change versus control (significance)” value is on record as “did not reach statistical significance” and the “Increase of peroxisomal AOX activity in liver compared to control” value is given as 16 fold.

On to `O=S(=O)(NCCO)C(F)(F)C(F)(F)C(F)(F)C(F)(F)C(F)(F)C(F)(F)C(F)(F)C(F)(F)F` [FOSE, perfluorooctanesulfonamidoethanol], for which, in [12], the “Liver: serum ratio” value was determined as 6.4. The “%TD in Serum (× 10^-3)” value in data set [12] (setting [18]) is 0.07 ± 0.03 (× 10^-3) %TD (× 10^-3). Also, the “%TD in Liver (× 10^-3)” value in data set [12] (setting [19]) was 0.58 ± 0.35 (× 10^-3) %TD (× 10^-3).

Consider `CCN(CC(=O)O)S(=O)(=O)C(F)(F)C(F)(F)C(F)(F)C(F)(F)C(F)(F)C(F)(F)C(F)(F)C(F)(F)F` [N-EtFOSAA, N-ethyl perfluorooctanesulfonamidoacetate], for which the “Liver: serum ratio” value in data set [12] turned out to be 1.3. In addition, the “%TD in Serum” value in data set [12] (setting [18]) came to 0.38 ± 0.17 %TD. The “%TD in Liver” value in [12] (setting [19]) was 0.43 ± 0.13 %TD.

The values above are taken from publication PMC2755535 (Archives of toxicology, 2009).
